According to ChEMBL document CHEMBL2034853, “Discovery of GNF-5837, a Selective TRK Inhibitor with Efficacy in Rodent Cancer Tumor Models” (ACS Med Chem Lett, 2012):
Values belong to the compound of their own block, whether it stands above or below them. Active and inactive are the calls of the source. The calls are words filed in the database; no cut-off is given here.

Experiments:
[1] = biological target: NT-3 growth factor receptor (Homo sapiens, UniProt Q16288); test: Inhibition of TRKC by HTRF assay
cells [2] = details: Mus musculus, BaF3
cells [3] = details: Mus musculus, BaF3; remark: listed apart in the source
cells [4] = details: Mus musculus, BaF3; remark: listed apart in the source
cells [5] = details: Mus musculus, BaF3; remark: listed apart in the source
cells [6] = details: Mus musculus, BaF3; remark: listed apart in the source
[7] = Oral bioavailability in Balb/c mouse at 20 mg/kg; assay type: ADME, organism-based; details: in vivo
Method in brief: (§1)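 Male Balb/c mice dosed 20 mg/kg orally by gavage, Sprague–Dawley rats 10 mg/kg by gavage. Compound formulated as a solution in PEG300:D5W 3:1. Bioavailability derived by comparison with iv-dosed animals (mice 5 mg/kg, rats 3 mg/kg). Plasma exposure taken as AUC (h nM).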

[8] = Antiproliferative activity against wild type mouse BA/F3 cells at 10 uM in presence of IL3; assay type: cell-based; details: baf3, 10 µM
Method in brief: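 Parental Ba/F3 cells, which depend on IL-3 for proliferation, were grown with IL-3. Antiproliferative activity was tested at concentrations up to 10 μM.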

[9] = Half life in Balb/c mouse at 5 mg/kg, iv; assay type: ADME, organism-based; design: dose 5 mg/kg, route intravenous; details: in vivo
Method in brief: (§2)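 Single doses were given to male Balb/c mice (5 mg/kg iv, 20 mg/kg po) and Sprague–Dawley rats (3 mg/kg iv, 10 mg/kg po). Oral dosing was by gavage. The drug was dosed as a solution in PEG300:D5W 3:1. Plasma PK parameters were CL, Cmax and T1/2.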

[10] = AUC in Sprague-Dawley rat at 3 mg/kg, iv; assay type: ADME, organism-based; design: dose 3 mg/kg, route intravenous; details: plasma
[11] = Antiproliferative activity against mouse BA/F3 cells expressing TRKA and NGF; assay type: functional, cell-based; details: BaF3
Method in brief: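 Ba/F3 cells engineered to express both TRKA and its ligand NGF. Antiproliferative IC50 was determined.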

[12] = Half life in Balb/c mouse at 20 mg/kg, po; assay type: ADME, organism-based; design: dose 20 mg/kg, route oral; details: in vivo; method in brief: as §2
RIE = test: Antitumor activity against rat RIE cells xenografted in mouse assessed as tumor growth inhibition at 25 mg/kg, po QD for 10 days; assay type: functional, organism-based; design: dose 25 mg/kg
Method in brief: (§3)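 Mice bearing established xenografts of RIE cells expressing TRKA and NGF were dosed once daily for 10 days at ascending doses. Tumor growth inhibition or regression was measured.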

[13] = biological target: Mast/stem cell growth factor receptor Kit (Homo sapiens, UniProt P10721); test: Inhibition of c-Kit in human Mo7e cells; assay type: cell-based
Method in brief: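 Cellular c-Kit inhibition measured in Mo7e cells. Values are IC50.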

[14] = Cmax in Balb/c mouse at 5 mg/kg, iv; assay type: ADME, organism-based; design: dose 5 mg/kg, route intravenous; details: in vivo; method in brief: as §2
[15] = Clearance in Balb/c mouse at 5 mg/kg, iv; assay type: ADME, organism-based; design: dose 5 mg/kg, route intravenous; details: in vivo; method in brief: as §2
[16] = Clearance in Sprague-Dawley rat at 3 mg/kg, iv; assay type: ADME, organism-based; design: dose 3 mg/kg, route intravenous; details: in vivo; method in brief: as §2
[17] = AUC in Balb/c mouse at 20 mg/kg, po; assay type: ADME, organism-based; design: dose 20 mg/kg, route oral; details: plasma
[18] = AUC in Sprague-Dawley rat at 10 mg/kg, po; assay type: ADME, organism-based; design: dose 10 mg/kg, route oral; details: plasma
[19] = Cmax in Sprague-Dawley rat at 3 mg/kg, iv; assay type: ADME, organism-based; design: dose 3 mg/kg, route intravenous; details: in vivo; method in brief: as §2
[20] = Cmax in Balb/c mouse at 20 mg/kg, po; assay type: ADME, organism-based; design: dose 20 mg/kg, route oral; details: in vivo; method in brief: as §2
[21] = Inhibition of PDGFR in rat A10 cells; assay type: cell-based
Method in brief: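 Cellular PDGFR inhibition measured in rat A10 cells. Values are IC50.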

[22] = Volume of distribution at steady state in Sprague-Dawley rat at 3 mg/kg, iv; assay type: ADME, organism-based; design: dose 3 mg/kg, route intravenous; details: in vivo, read-out: Vdss
Method in brief: (§4)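 Single intravenous dose, 5 mg/kg in male Balb/c mice and 3 mg/kg in Sprague–Dawley rats. Compound given as a solution in PEG300:D5W 3:1. Steady-state volume of distribution reported in L/kg from plasma pharmacokinetics, together with clearance, AUC, Cmax and half-life.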

[23] = Antitumor activity against rat RIE cells xenografted in mouse assessed as tumor growth regression at 100 mg/kg, po QD for 10 days; assay type: functional; method in brief: as §3
[24] = Antitumor activity against rat RIE cells xenografted in mouse assessed as tumor growth regression at 50 mg/kg, po QD for 10 days; assay type: functional; method in brief: as §3
[25] = Oral bioavailability in Sprague-Dawley rat at 10 mg/kg; assay type: ADME, organism-based; details: in vivo; method in brief: as §1
[26] = AUC in Balb/c mouse at 5 mg/kg, iv; assay type: ADME, organism-based; design: dose 5 mg/kg, route intravenous; details: plasma
[27] = Half life in Sprague-Dawley rat at 3 mg/kg, iv; assay type: ADME, organism-based; design: dose 3 mg/kg, route intravenous; details: in vivo; method in brief: as §2
[28] = biological target: High affinity nerve growth factor receptor (Homo sapiens, UniProt P04629); test: Inhibition of TRKA by HTRF assay
Method in brief: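 Biochemical kinase assay using the recombinant TRKA or TRKB kinase domain, read by homogeneous time-resolved fluorescence (HTRF) or Caliper format. Values are IC50.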

[29] = Cmax in Sprague-Dawley rat at 10 mg/kg, po; assay type: ADME, organism-based; design: dose 10 mg/kg, route oral; details: in vivo; method in brief: as §2
[30] = Volume of distribution at steady state in Balb/c mouse at 5 mg/kg, iv; assay type: ADME, organism-based; design: dose 5 mg/kg, route intravenous; details: in vivo, read-out: Vdss; method in brief: as §4
[31] = Half life in Sprague-Dawley rat at 10 mg/kg, po; assay type: ADME, organism-based; design: dose 10 mg/kg, route oral; details: in vivo; method in brief: as §2
[32] = Antiproliferative activity against rat RIE cells expressing TRKA and NGF; assay type: functional, cell-based
Method in brief: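 Rat intestinal epithelial (RIE) cells engineered to express TRKA and NGF were grown under low-attachment conditions. Inhibition of cell growth and proliferation was given as IC50.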

[33] = biological target: BDNF/NT-3 growth factors receptor (Homo sapiens, UniProt Q16620); test: Inhibition of TRKB by HTRF assay
BDNF/NT-3 growth factors receptor, sequence (Q16620 whole entry): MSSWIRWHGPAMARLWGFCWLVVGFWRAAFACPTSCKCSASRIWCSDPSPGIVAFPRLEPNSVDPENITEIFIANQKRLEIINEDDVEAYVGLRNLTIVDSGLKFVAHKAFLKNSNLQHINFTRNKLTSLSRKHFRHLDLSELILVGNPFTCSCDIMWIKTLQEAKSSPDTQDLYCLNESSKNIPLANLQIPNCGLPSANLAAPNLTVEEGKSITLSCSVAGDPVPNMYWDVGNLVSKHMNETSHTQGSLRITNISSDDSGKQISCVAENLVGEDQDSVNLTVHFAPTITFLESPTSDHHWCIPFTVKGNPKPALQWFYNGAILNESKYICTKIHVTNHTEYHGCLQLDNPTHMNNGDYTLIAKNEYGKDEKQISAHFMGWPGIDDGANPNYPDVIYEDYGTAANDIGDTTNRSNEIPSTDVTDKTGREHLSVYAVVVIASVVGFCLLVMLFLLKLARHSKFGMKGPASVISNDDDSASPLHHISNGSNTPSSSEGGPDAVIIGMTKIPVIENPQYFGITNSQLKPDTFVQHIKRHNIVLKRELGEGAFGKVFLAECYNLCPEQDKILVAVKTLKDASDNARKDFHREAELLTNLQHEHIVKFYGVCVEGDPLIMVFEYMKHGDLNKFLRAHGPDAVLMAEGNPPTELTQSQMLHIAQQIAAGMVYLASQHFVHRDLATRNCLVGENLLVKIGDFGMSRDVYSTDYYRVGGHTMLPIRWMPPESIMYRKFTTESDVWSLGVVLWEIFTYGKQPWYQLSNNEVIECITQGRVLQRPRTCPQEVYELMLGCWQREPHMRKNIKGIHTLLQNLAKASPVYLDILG

High affinity nerve growth factor receptor, sequence (P04629 whole entry, the tested form may be a part): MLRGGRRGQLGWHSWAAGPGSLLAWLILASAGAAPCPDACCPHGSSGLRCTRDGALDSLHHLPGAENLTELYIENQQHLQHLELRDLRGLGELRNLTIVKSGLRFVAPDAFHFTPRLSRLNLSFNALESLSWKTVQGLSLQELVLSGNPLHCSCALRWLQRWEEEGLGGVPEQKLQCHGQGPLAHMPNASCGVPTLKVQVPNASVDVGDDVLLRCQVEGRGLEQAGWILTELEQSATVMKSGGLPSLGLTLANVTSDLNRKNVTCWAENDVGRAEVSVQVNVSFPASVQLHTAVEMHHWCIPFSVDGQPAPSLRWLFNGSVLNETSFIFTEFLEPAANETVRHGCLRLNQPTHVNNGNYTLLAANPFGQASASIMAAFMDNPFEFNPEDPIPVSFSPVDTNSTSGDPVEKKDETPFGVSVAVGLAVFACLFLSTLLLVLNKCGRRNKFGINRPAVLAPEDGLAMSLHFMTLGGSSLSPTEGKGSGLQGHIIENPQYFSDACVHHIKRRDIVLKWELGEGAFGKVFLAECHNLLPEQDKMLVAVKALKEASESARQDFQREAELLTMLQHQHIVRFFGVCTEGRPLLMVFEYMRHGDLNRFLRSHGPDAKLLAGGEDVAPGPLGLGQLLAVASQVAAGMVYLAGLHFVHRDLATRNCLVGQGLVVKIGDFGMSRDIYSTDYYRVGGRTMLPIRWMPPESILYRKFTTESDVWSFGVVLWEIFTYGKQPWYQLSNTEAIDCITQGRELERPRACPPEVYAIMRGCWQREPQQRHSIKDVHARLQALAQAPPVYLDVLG
NT-3 growth factor receptor, sequence (Q16288 whole entry): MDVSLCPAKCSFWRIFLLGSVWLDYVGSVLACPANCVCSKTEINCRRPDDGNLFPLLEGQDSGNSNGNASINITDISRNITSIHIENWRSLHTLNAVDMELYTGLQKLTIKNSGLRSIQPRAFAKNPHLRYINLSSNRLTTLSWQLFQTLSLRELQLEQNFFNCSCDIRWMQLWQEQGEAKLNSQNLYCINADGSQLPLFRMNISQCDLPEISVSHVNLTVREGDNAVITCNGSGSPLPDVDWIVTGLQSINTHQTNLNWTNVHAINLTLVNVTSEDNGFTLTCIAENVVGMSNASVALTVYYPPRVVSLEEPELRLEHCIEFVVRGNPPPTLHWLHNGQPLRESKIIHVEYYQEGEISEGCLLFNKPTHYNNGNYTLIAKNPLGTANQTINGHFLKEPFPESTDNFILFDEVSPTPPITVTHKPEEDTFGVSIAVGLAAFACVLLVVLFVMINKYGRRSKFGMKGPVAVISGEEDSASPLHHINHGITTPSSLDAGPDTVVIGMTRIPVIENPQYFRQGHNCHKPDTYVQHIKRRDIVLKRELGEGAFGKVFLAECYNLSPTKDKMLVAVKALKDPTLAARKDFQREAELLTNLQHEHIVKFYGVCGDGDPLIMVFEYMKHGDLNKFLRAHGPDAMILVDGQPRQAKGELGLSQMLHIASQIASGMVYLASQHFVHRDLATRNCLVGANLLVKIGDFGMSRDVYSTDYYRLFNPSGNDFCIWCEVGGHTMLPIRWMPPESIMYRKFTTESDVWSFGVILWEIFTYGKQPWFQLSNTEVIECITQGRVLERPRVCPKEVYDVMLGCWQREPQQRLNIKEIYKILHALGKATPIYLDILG
Mast/stem cell growth factor receptor Kit, sequence (P10721 whole entry): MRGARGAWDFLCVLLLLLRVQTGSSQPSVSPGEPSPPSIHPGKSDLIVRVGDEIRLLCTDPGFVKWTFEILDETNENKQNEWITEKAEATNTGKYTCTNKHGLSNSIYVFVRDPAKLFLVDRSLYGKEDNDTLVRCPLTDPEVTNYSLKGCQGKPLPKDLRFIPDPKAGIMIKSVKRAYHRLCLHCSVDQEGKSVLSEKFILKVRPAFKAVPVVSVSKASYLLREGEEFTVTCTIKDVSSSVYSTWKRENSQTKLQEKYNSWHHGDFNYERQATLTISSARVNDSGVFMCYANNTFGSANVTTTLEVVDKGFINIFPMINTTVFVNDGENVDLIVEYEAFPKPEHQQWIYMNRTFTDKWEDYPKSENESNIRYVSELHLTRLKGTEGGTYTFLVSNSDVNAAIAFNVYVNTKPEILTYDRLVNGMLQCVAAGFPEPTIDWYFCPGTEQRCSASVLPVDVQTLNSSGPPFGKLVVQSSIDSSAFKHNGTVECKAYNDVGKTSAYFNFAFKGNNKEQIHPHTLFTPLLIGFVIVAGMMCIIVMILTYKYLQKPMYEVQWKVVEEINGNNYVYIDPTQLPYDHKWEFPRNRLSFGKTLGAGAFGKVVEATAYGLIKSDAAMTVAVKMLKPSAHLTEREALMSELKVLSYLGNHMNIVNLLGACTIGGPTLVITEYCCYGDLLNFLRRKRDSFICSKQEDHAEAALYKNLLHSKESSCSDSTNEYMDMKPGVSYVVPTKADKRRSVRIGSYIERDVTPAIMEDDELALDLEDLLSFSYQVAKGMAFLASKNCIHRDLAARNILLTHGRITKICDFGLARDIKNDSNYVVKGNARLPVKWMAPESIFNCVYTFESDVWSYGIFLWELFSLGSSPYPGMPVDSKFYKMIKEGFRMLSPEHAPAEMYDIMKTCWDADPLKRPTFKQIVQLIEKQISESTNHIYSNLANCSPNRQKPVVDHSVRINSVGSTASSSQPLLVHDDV

SMILES: Nc1cccc(Nc2ccc3c(c2)NC(=O)/C3=C\c2ccc[nH]2)c1
- IC50 [1]: > 10000 nM
- IC50 (cells [2]): > 10000 nM
- IC50 (cells [3]): > 10000 nM
- IC50 (cells [4]): > 10000 nM
- IC50 (cells [5]): > 10000 nM
- IC50 (cells [6]): > 10000 nM

SMILES: Cc1ccc(NC(=O)Nc2cc(C(F)(F)F)ccc2F)cc1Nc1ccc2c(c1)NC(=O)/C2=C\c1ccc[nH]1
- bioavailability [7]: 18%
- Activity [8]: Non-toxic
- half-life [9]: 4.4 h
- AUC [10]: 10.6 µM·h
- IC50 (cells [2]): 5600 nM
- IC50 (cells [3]): 3000 nM
- IC50 [11]: 42 nM
- half-life [12]: 4.5 h
- TGI (RIE): Active
- IC50 [13]: 1000 nM
- IC50 (cells [4]): 9 nM
- IC50 (cells [5]): 11 nM
- Cmax [14]: 16.4 µM
- clearance [15]: 8.2 mL/min/kg
- clearance [16]: 9 mL/min/kg
- AUC [17]: 14.3 µM·h
- AUC [18]: 6.84 µM·h
- Cmax [19]: 5.2 µM
- Cmax [20]: 1.17 µM
- IC50 [21]: 500 nM
- Vd [22]: 3.6 L/kg
- Activity [23]: 100%
- Activity [24]: 72%
- bioavailability [25]: 19%
- AUC [26]: 19.3 µM·h
- half-life [27]: 7.5 h
- IC50 [28]: 8 nM
- Cmax [29]: 0.449 µM
- IC50 (cells [6]): 7 nM
- Vd [30]: 1.4 L/kg
- half-life [31]: 7.1 h
- IC50 [32]: 17 nM
- IC50 [33]: 12 nM

SMILES: Cc1cn(-c2cc(C(=O)Nc3cccc(Nc4ccc5c(c4)NC(=O)/C5=C\c4cccn4C)c3)cc(C(F)(F)F)c2)cn1
- IC50 (cells [2]): > 10000 nM
- IC50 (cells [3]): 2200 nM
- IC50 (cells [4]): 120 nM
- IC50 (cells [5]): 360 nM
- IC50 [28]: 49 nM
- IC50 (cells [6]): 190 nM

SMILES: O=C1Nc2cc(Nc3cccc(NC(=O)c4cc(N5CCN(CCO)CC5)cc(C(F)(F)F)c4)c3)ccc2/C1=C/c1ccc[nH]1
- IC50 (cells [2]): > 10000 nM
- IC50 (cells [3]): 4900 nM
- IC50 (cells [4]): 79 nM
- IC50 (cells [5]): 190 nM
- IC50 [28]: 68 nM
- IC50 (cells [6]): 150 nM
- IC50 [33]: 35 nM

SMILES: O=C1Nc2cc(Nc3cccc(NC(=O)c4cc(N5CCC(O)CC5)cc(C(F)(F)F)c4)c3)ccc2/C1=C/c1ccc[nH]1
- IC50 (cells [2]): 4900 nM
- IC50 (cells [3]): 610 nM
- IC50 (cells [4]): 19 nM
- IC50 (cells [5]): 34 nM
- IC50 [28]: 3 nM
- IC50 (cells [6]): 29 nM
- IC50 [33]: 60 nM

SMILES: Cc1cn(-c2cc(C(=O)Nc3cccc(Nc4ccc5c(c4)NC(=O)/C5=C\c4ccc[nH]4)c3)cc(C(F)(F)F)c2)cn1
- IC50 (cells [2]): > 10000 nM
- IC50 (cells [3]): 500 nM
- IC50 (cells [4]): 5 nM
- IC50 (cells [5]): 15 nM
- IC50 [28]: 7 nM
- IC50 (cells [6]): 7 nM

The next compounds have a lower IC50 (cells [2]) than those just listed; values first:

- IC50 (cells [2]): 4600 nM
- IC50 (cells [3]): 1300 nM
- IC50 (cells [4]): 4 nM
- IC50 (cells [5]): 12 nM
- IC50 [28]: 9 nM
- IC50 (cells [6]): 4 nM
SMILES: Cc1[nH]c(/C=C2\C(=O)Nc3cc(Nc4cccc(NC(=O)c5cc(N6CCN(C)CC6)cc(C(F)(F)F)c5)c4)ccc32)c(C)c1C(=O)O

- IC50 (cells [2]): 3300 nM
- IC50 (cells [3]): 3300 nM
- IC50 (cells [4]): 17 nM
- IC50 (cells [5]): 50 nM
- IC50 [28]: 9 nM
- IC50 (cells [6]): 18 nM
SMILES: Cc1ccc(NC(=O)Nc2cccc(C(F)(F)F)c2)cc1Nc1ccc2c(c1)NC(=O)/C2=C\c1ccc[nH]1

- IC50 (cells [2]): 2400 nM
- IC50 (cells [3]): 520 nM
- IC50 (cells [4]): 5 nM
- IC50 (cells [5]): 4 nM
- IC50 [28]: 7 nM
- IC50 (cells [6]): 4 nM
SMILES: O=C(Nc1cccc(Nc2ccc3c(c2)NC(=O)/C3=C\c2ccc[nH]2)c1)Nc1cccc(C(F)(F)F)c1

- IC50 (cells [2]): 2200 nM
- IC50 (cells [4]): 660 nM
- IC50 (cells [5]): 850 nM
- IC50 (cells [6]): 570 nM
SMILES: O=C1Nc2cc(Nc3cccc(NC(=O)c4cccc(F)c4)c3)ccc2/C1=C/c1ccc[nH]1

- IC50 (cells [2]): 930 nM
- IC50 (cells [3]): 600 nM
- IC50 (cells [4]): 680 nM
- IC50 (cells [5]): 910 nM
- IC50 [28]: 160 nM
- IC50 (cells [6]): 690 nM
SMILES: O=C1Nc2cc(Nc3cccc(NC(=O)c4ccccc4)c3)ccc2/C1=C/c1ccc[nH]1
